Rows were chosen to be rich in hits. Some 2.6% of all compounds tested hit in one or more screens of this group.
ASAP1 inh: inhibitors of human ASAP1 ArfGAP activity | Q9ULH1 | ASAP1-stimulated ARF1 GTP hydrolysis, GDP FP detection | inhibition, % at 16.5 µM | hit rate 0.19% among 360,000 | AID 624377; in the data active = inhibition above about 25%;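 note: 0% = vehicle with enzyme and substrate and 100% = no enzyme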
Target sequence (Q9ULH1 325-724 limits assumed): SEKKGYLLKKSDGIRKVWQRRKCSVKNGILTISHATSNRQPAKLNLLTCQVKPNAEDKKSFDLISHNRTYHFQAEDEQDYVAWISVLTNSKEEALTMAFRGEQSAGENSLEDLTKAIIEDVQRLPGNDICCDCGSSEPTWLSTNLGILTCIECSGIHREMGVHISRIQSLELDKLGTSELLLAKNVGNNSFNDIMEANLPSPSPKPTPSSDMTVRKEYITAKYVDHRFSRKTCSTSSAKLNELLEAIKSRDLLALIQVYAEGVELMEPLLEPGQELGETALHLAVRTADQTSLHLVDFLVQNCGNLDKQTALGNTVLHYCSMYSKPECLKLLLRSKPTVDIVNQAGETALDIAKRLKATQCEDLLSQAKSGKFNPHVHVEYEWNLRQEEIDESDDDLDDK
ARFGAP1 inhibitor: rat ARFGAP1 inhibition; hit rate 0.26% among 360,000; inhibition, % at 16.5 µM; Arfgap1-stimulated ARF1 GTP hydrolysis, GDP FP detection;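 active = inhibition above a per-plate limit, mean inhibition of low control wells plus 3 SD, cut at about 25% in these data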;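 note: 0% = DMSO wells with enzyme and 100% = wells lacking Arfgap1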
Target sequence (Q62848 1-136 limits assumed): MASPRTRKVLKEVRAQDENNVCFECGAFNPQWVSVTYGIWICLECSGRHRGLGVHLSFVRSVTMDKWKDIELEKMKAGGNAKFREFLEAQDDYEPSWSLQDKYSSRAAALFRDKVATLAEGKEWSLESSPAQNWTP
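Material – truncated rat Arfgap1 GAP domain · Buffer or medium – HEPES-based buffer, pH 7.5 · Reagent – human ARF1(Δ1-17)-GTP substrate · Dosing – 16.5 µM single point, 1.26% DMSO · Schedule – GTP hydrolysis reaction 2 h at 25 °C · Technique – GDP detection by fluorescence polarization · Benchmarks – No-Arfgap1 wells (100%) versus DMSO full-reaction wells (0%) · Repeats – single replicate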
SMARCA2 activ: activators of SMARCA2 function. MG213 cells, MMTV-luciferase reporter, dexamethasone, overnight. activation, % at 9.1 µM. hit rate 1% among 370,000. AID 652017; in the data active = activation above about 7.8%;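 note: 0% = vehicle wells and 100% = reference activator wells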
esBAF inh: SWI/SNF esBAF complex inhibition | hit rate 2% among 350,000 | AID 602393 | mouse ES cells, Bmi1-luciferase knock-in reporter, 24 h; 100% = twice the neutral-well signal | reporter increase, % at 12.5 µM; in the data active = activation above about 40%;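 note: 0% = median of the plate's neutral control wells and 100% = double that signal; a rise in the Bmi1 reporter signal indicates esBAF inhibition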
SMARCA2 act conf: confirmation of SMARCA2 (BRM) function activators. shares compounds with SMARCA2 activ. MG213 cells, MMTV-luciferase with dexamethasone, luminescence, overnight; MG213 cells expressing E1A, Rb sequestered; DMSO wells 0%, reference activator 100%. activation, % at 9.1 µM. hit rate 30% among 3,500;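 active = activation above its plate's cutoff, the mean activation of tested wells plus 3 SD, cut at about 7.9% in these data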
GAL4-VP16 Luc: GAL4-VP16 reporter activation counter-screen; HEK293 GAL4-VP16 pG5luc reporter, luciferase luminescence; scaled: DMSO wells 0%, SAHA wells 100%; hit rate 41% among 3,500; activation, % at 9.1 µM; shares compounds with SMARCA2 activ;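 active = activation above the solvent-only control well mean plus 3 SD, averaged across control plates, cut at about 5.2% in these data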
The depositor's hits bear a star; ? = inconclusive; / = no result shown.

SMILES	ASAP1 inh	ARFGAP1 inhibitor	SMARCA2 activ	esBAF inh	SMARCA2 act conf	GAL4-VP16 Luc
CC(C)(C(=O)c1ccccc1)/[N+]([O-])=C/c1ccc(F)cc1	4	-5	9.8*	8	-1	-1
O=c1oc(-c2ccc(O)c(O)c2)cc2cc(O)cc(O)c12	15	19	11*	38	12*	8.3*
O=C(C[C@H]1C[C@@H]2c3cc(NS(=O)(=O)c4ccc(F)cc4)ccc3O[C@@H]2[C@@H](CO)O1)NCc1ccccc1F	/	/	/	8	/	/
Cc1nc(SCC(=O)N2CCc3ccccc32)n[nH]1	9	-6	8.7*	/	8.6*	4
COc1ccc(NC(=O)Nc2ccc3nonc3c2)cc1	3	-11	3	/	/	/
N#Cc1ccc(C#Cc2ccc3oc4ccccc4c(=O)c3c2)cc1	-6	8	4	-2	/	/
O/N=C\c1ccc(-c2ccccc2)o1	-1	-4	9.5*	55*	6	5
Cc1noc(C)c1NC(=O)Nc1ccc2c(c1)C(=O)N([C@H](C)CO)C[C@@H](C)[C@@H](CN(C)Cc1ccncc1)O2	/	/	/	0	/	/
CCc1nc(SCc2cc(Cl)ccc2OC)n[nH]1	5	9	9.4*	2	-1	0
COc1ccc2nc(NC(=O)c3ccccc3O)sc2c1	1	-12	3	8	/	/
COc1ccc(C(O)c2nc(-c3cccc(CO)c3)cs2)cc1 (stereo not drawn)	8	13	-5	5	/	/
O=C(CCl)NC1CCCc2ccccc21 (stereo not drawn)	5	3	9.3*	/	-2	-1
CC(=O)NCCC(=O)Nc1sc2c(c1-c1nc3ccccc3[nH]1)CCCC2	-10	8	2	/	/	/
COc1ccc(NC(C)=O)c(C)c1	4	5	-3	/	/	/
CN(C)CCCn1c2c3ccccc3ccc2c2oc(=O)c3ccccc3c21	-1	-7	12*	/	54*	3
Cc1csc(NC(=O)CSc2ccc(-c3ccccn3)nn2)n1	-4	0	-1	13	/	/
C=CCN1CCc2c(cc(O)c(O)c2Cl)C(c2ccccc2)C1 (stereo not drawn)	10	10	9.2*	2	5	1
Cc1cccc(C)c1-n1nnnc1-c1nc2ccccc2[nH]c1=O	3	3	1	/	/	/
O=C(NC(=S)Nc1ccc2c(c1)OCCO2)c1ccco1	10	6	7	18	/	/
COc1ccc(NC(=O)C2CCCN(S(=O)(=O)c3ccc4[nH]c(=O)ccc4c3)C2)cc1OC (stereo not drawn)	-8	-13	15*	2	-5	1
NNC(=O)CSc1cccc2cccnc12	6	10	-1	/	/	/
CCOCCCNC(=O)/C(C#N)=C/c1ccc(-c2ccc(S(=O)(=O)N3CCOCC3)cc2)o1	/	/	/	-1	/	/
Cc1cccc(/C(N)=N/OC(=O)c2ccoc2C)c1	12	1	8.1*	36	13*	13*
F[B-](F)(F)COCc1ccccc1Br	0	4	2	-4	/	/
COc1cc(/C=C/c2ccc3cccc(O)c3n2)cc(Cl)c1OC	-7	1	12*	-4	-6	34*
SMILES	ASAP1 inh	ARFGAP1 inhibitor	SMARCA2 activ	esBAF inh	SMARCA2 act conf	GAL4-VP16 Luc
CC12CCC(c3c(C(=O)O)nn(-c4ccccc4)c31)C2(C)C (stereo not drawn)	8	-3	9.4*	5	-2	0
Cc1ccc(-c2nc3ccc(C)cn3c2CC2CCCCC2)cc1	0	0	8.1*	/	1	5.1*
O=C(Nc1ccccc1Cl)c1cc(C2CCCCN2S(=O)(=O)c2ccccc2)on1 (stereo not drawn)	-6	6	-3	-7	/	/
CC(=O)c1ccc(NC(=O)Nc2cccc(Cl)c2)cc1	4	16	-1	/	/	/
Cc1ccsc1C(=O)NNC(=O)C1CC=CCC1C(=O)O (stereo not drawn)	-27	-4	8.6*	/	3	2
CN1C(=S)SC2CS(=O)(=O)CC21C (stereo not drawn)	7	5	12*	/	-3	-1
COc1cc(C2Oc3ccccc3C=C2[N+](=O)[O-])cc(OC)c1OC (stereo not drawn)	3	4	21*	/	-13	3
COc1ccc(S(=O)(=O)NC(N)=NCCc2ccc(OC)c(OC)c2)cc1	5	1	10*	/	1	4
CNC[C@H]1OCCCC[C@H](C)Oc2ccc(NC(=O)Nc3c(C)noc3C)cc2C(=O)N([C@@H](C)CO)C[C@@H]1C	/	/	/	1	/	/
CCCN1C[C@H](C)[C@@H](OC)CN(C)C(=O)c2cc(NC(=O)c3ccccc3F)ccc2OC[C@@H]1C	/	/	/	3	/	/
CCOc1ccccc1OCCn1nnc2ccccc21	-9	-26	-3	8	/	/
O=C(C[C@H]1CC[C@@H]2[C@H](COC[C@H](O)CN2CCC(F)(F)F)O1)NCC1CCCCC1	/	/	/	2	/	/
COc1ccccc1-c1noc(-c2ccccc2)n1	-7	-7	7	/	/	/
O=C(Nc1cccc(F)c1)c1ccccc1-c1ccccc1	-10	-2	9.0*	/	0	-1
COC(=O)c1cc(NC(=O)/C=C/c2ccc3c(c2)OCO3)cc(C(=O)OC)c1	-2	0	-1	-2	/	/
CCOC(=O)COc1c(OC)cc(Cl)cc1C1Nc2ccccc2C(=O)N1c1cccc(C)c1 (stereo not drawn)	8	11	0	?	/	/
CCNC(=O)[C@@H]1[C@@H](CO)[C@@H]2Cn3c(ccc(-c4cccnc4)c3=O)[C@@H]2N1Cc1ccc2c(c1)OCO2	/	/	/	-1	/	/
CC1(C)CC(=O)C=C(Nc2ccccc2NC(=O)c2cc(Cl)ccc2F)C1	/	/	9.2*	/	7	-1
C/C(=N\NC(=O)c1ccc(Cl)cc1)c1cccc(NC(=O)c2cccnc2)c1	3	1	-2	24	/	/
O=C(O)c1ccc(C[n+]2c(-c3ccccc3)csc2Nc2ccccc2)cc1	-5	1	10*	-28	-2	1
CCOC(=O)CC1=C(C(=O)OCC)C(c2cccnc2)C(C#N)=C(N)O1 (stereo not drawn)	-9	3	0	2	/	/
COCC(=O)N1[C@@H]2c3ccc(C4=CCCCC4)c(=O)n3C[C@@H]2[C@@H](CO)[C@@H]1C(=O)N1CCCCC1	/	/	/	3	/	/
COc1cccc(NC(=O)CSc2nc3ccccc3c(=O)n2Cc2cccs2)c1	6	-4	8.9*	/	-5	-1
